Assay results taken from ChEMBL document CHEMBL4270630.
pEC50: −log10 of the molar value.

Experiments:
Influenza B virus [1] = experiment: Antiviral activity against Influenza B virus B/HK/05/72 infected in MDCK cells assessed as reduction in virus-induced cytopathic effect after 3 days by microscopic method; type: functional, organism-based; conditions: B/Hong Kong/05/1972, MDCK, 72 h
Procedure, shortened: (§1)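 Semi-confluent MDCK cells were infected at an MOI of 0.0004 PFU/cell in Ultra-MDCK infection medium with 2 μg/mL TPCK-trypsin, together with compounds. After 3 days at 35 °C, CPE was scored by microscopy and confirmed by MTS formazan viability. EC50 is the concentration giving 50% inhibition of virus-induced CPE. Values are means of two to five independent tests.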

[2] = Cytotoxicity against MDCK cells assessed as alteration in cell morphology after 3 days by microscopic method; type: cell-based, Canis lupus familiaris; conditions: dog
Procedure, shortened: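 Mock-infected MDCK cells were treated with compounds in parallel with the antiviral assay, 3 days at 35 °C. MCC is the concentration causing minimal change in cell morphology by microscopy. CC50 is the 50% cytotoxic concentration by MTS formazan viability assay.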

Influenza A virus [3] = experiment: Antiviral activity against Influenza A virus A/Virginia/ATCC3/2009(H1N1pdm) infected in MDCK cells after 3 days by MTS assay; type: functional, organism-based, Influenza A virus (A/Virginia/03/2009(H1N1)); conditions: 72 h; procedure, shortened: as §1
Influenza A virus [4] = experiment: Antiviral activity against Influenza A virus A/Virginia/ATCC3/2009(H1N1pdm) infected in MDCK cells assessed as reduction in virus-induced cytopathic effect after 3 days by microscopic method; type: functional, organism-based, Influenza A virus (A/Virginia/03/2009(H1N1)); conditions: 72 h; procedure, shortened: as §1
Influenza A virus [5] = experiment: Antiviral activity against Influenza A virus A/PR/8/34(H1N1) infected in MDCK cells after 3 days by MTS assay; type: functional, organism-based, A/Puerto Rico/8/1934(H1N1); procedure, shortened: as §1
MDCK = experiment: Cytotoxicity against MDCK cells assessed as reduction in cell viability after 3 days by MTS assay; type: cell-based, Canis lupus familiaris; conditions: dog, mdck, 72 h
Influenza A virus [6] = experiment: Antiviral activity against Influenza A virus A/PR/8/34(H1N1) infected in MDCK cells assessed as reduction in virus-induced cytopathic effect after 3 days by microscopic method; type: functional, organism-based, A/Puerto Rico/8/1934(H1N1); procedure, shortened: as §1
H3N2 subtype [7] = experiment: Antiviral activity against Influenza A virus A/HK/7/87(H3N2) infected in MDCK cells assessed as reduction in virus-induced cytopathic effect after 3 days by microscopic method; type: functional, organism-based; conditions: A/Hong Kong/7/1987(H3N2), 72 h; procedure, shortened: as §1
Influenza B virus [8] = experiment: Antiviral activity against Influenza B virus B/HK/05/72 infected in MDCK cells after 3 days by MTS assay; type: functional, organism-based; conditions: B/Hong Kong/05/1972, MDCK, 72 h; procedure, shortened: as §1
H3N2 subtype [9] = experiment: Antiviral activity against Influenza A virus A/HK/7/87(H3N2) infected in MDCK cells after 3 days by MTS assay; type: functional, organism-based; conditions: A/Hong Kong/7/1987(H3N2), 72 h; procedure, shortened: as §1
Influenza B virus [10] = experiment: Antiviral activity against Influenza B virus B/Ned/537/05 infected in MDCK cells after 3 days by MTS assay; type: functional, organism-based; conditions: B/Ned/537/05, MDCK, 72 h
Procedure, shortened: (§2)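 Semi-confluent MDCK cells were infected at an MOI of 0.0004 PFU/cell in Ultra-MDCK infection medium with 2 μg/mL TPCK-trypsin, together with compounds. After 3 days at 35 °C, CPE was scored by microscopy and confirmed by MTS formazan viability. Values are means of two to five independent tests.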

Influenza B virus [11] = experiment: Antiviral activity against Influenza B virus B/Ned/537/05 infected in MDCK cells assessed as reduction in virus-induced cytopathic effect after 3 days by microscopic method; type: functional, organism-based; conditions: B/Ned/537/05, MDCK, 72 h; procedure, shortened: as §2
[12] = Influenza A virus, A/Puerto Rico/8/1934(H1N1), MDCK, 72 h

Row | Compound | pEC50 (Influenza B virus [1]) | MCC at 72 h [2] | pEC50 (Influenza A virus [3]) | pEC50 (Influenza A virus [4]) | pEC50 (Influenza A virus [5]; [12]) | CC50 (MDCK) | pEC50 (Influenza A virus [6]; [12]) | pEC50 (H3N2 subtype [7]) | pEC50 (Influenza B virus [8]) | pEC50 (H3N2 subtype [9]) | pEC50 (Influenza B virus [10]) | pEC50 (Influenza B virus [11]) | pEC50 (Influenza A virus [5]; mdck) | pEC50 (Influenza A virus [6]; mdck)
1 | CCCCCCCCSC1=C(SCCCCCCCC)C(=O)N(CCOCCOCCOCCOCc2cn(C3C(=O)N[C@@H]4Cc5ccc(c(Cl)c5)Oc5cc6cc(c5O)Oc5ccc(cc5Cl)[C@@H](O[C@@H]5O[C@H](CO)[C@@H](O)[C@H](O)[C@H]5NC(C)=O)[C@H]5NC(=O)[C@H](NC(O)[C@@H]6NC(=O)[C@@H](NC4=O)c4cc(O)cc(c4)Oc4cc3ccc4O)c3ccc(O)c(c3)-c3c(O)cc(O)cc3[C@H](C(=O)O)NC5=O)nn2)C1=O (stereo not given in full) | < 4.70 | ≥ 4 µM | ≥ 6.10 | ≥ 5.85 | 5.70 | 19 µM | 5.89 | 6.04 | < 4.70 | ≥ 6.10 |  |  |  | 
2 | CCCCCCCCSC1=C(SCCCCCCCC)C(=O)N([C@H]2C(=O)N[C@@H]3Cc4ccc(c(Cl)c4)Oc4cc5cc(c4O)Oc4ccc(cc4Cl)[C@@H](O[C@@H]4O[C@H](CO)[C@@H](O)[C@H](O)[C@H]4NC(C)=O)[C@H]4NC(=O)[C@H](NC(O)[C@@H]5NC(=O)[C@@H](NC3=O)c3cc(O)cc(c3)Oc3cc2ccc3O)c2ccc(O)c(c2)-c2c(O)cc(O)cc2[C@H](C(=O)O)NC4=O)C1=O (stereo not given in full) | < 4.00 | 20 µM | 5.72 | 5.68 | < 4.00 | 11 µM | < 4.00 | < 4.00 | < 4.00 | < 4.00 |  |  |  | 
3 | CCCCCCCCCCCCSC1=C(SCCCCCCCCCCCC)C(=O)N(CCOCCOCCOCCOCc2cn(C3C(=O)N[C@@H]4Cc5ccc(c(Cl)c5)Oc5cc6cc(c5O)Oc5ccc(cc5Cl)[C@@H](O[C@@H]5O[C@H](CO)[C@@H](O)[C@H](O)[C@H]5NC(C)=O)[C@H]5NC(=O)[C@H](NC(O)[C@@H]6NC(=O)[C@@H](NC4=O)c4cc(O)cc(c4)Oc4cc3ccc4O)c3ccc(O)c(c3)-c3c(O)cc(O)cc3[C@H](C(=O)O)NC5=O)nn2)C1=O (stereo not given in full) |  | 20 µM | 5.55 | < 4.00 | 4.89 | 79 µM | < 4.00 | < 4.00 |  | 5.62 | < 4.00 | < 4.00 |  | 
4 | CC(=O)N[C@H]1[C@H](O[C@@H]2c3ccc(c(Cl)c3)Oc3cc4cc(c3O)Oc3ccc(cc3Cl)C[C@H]3NC(=O)C(n5cc(CN6C(=O)C(SC[C@H]7O[C@@H]8OC(C)(C)O[C@@H]8[C@H]8OC(C)(C)O[C@H]87)=C(SC[C@H]7O[C@@H]8OC(C)(C)O[C@@H]8[C@H]8OC(C)(C)O[C@H]87)C6=O)nn5)c5ccc(O)c(c5)Oc5cc(O)cc(c5)[C@H](NC3=O)C(=O)N[C@H]4C(O)N[C@H]3C(=O)N[C@H]2C(=O)N[C@@H](C(=O)O)c2cc(O)cc(O)c2-c2cc3ccc2O)O[C@H](CO)[C@@H](O)[C@@H]1O (stereo not given in full) | < 4.00 | 20 µM | < 4.00 | < 4.00 | < 4.00 | 18 µM | < 4.00 | < 4.00 | < 4.00 | < 4.00 |  |  |  | 
5 | CCCCCCCCCCCCSC1=C(SCCCCCCCCCCCC)C(=O)N([C@H]2C(=O)N[C@@H]3Cc4ccc(c(Cl)c4)Oc4cc5cc(c4O)Oc4ccc(cc4Cl)[C@@H](O[C@@H]4O[C@H](CO)[C@@H](O)[C@H](O)[C@H]4NC(C)=O)[C@H]4NC(=O)[C@H](NC(O)[C@@H]5NC(=O)[C@@H](NC3=O)c3cc(O)cc(c3)Oc3cc2ccc3O)c2ccc(O)c(c2)-c2c(O)cc(O)cc2[C@H](C(=O)O)NC4=O)C1=O (stereo not given in full) |  | ≤ 4 µM | < 4.00 | < 4.00 | < 4.00 | ≤ 1.1 µM | < 4.00 | < 4.00 |  | < 4.00 | < 4.00 | < 4.00 |  | 
6 | CCCCCCCCCCCCSC1=C(SCCC)C(=O)N([C@H]2C(=O)N[C@@H]3Cc4ccc(c(Cl)c4)Oc4cc5cc(c4O)Oc4ccc(cc4Cl)[C@@H](O[C@@H]4O[C@H](CO)[C@@H](O)[C@H](O)[C@H]4NC(C)=O)[C@H]4NC(=O)[C@H](NC(O)[C@@H]5NC(=O)[C@@H](NC3=O)c3cc(O)cc(c3)Oc3cc2ccc3O)c2ccc(O)c(c2)-c2c(O)cc(O)cc2[C@H](C(=O)O)NC4=O)C1=O (stereo not given in full) |  | ≥ 20 µM | 5.09 | 5.29 | 5.00 | 29 µM | < 4.00 | 5.14 |  | 5.17 | 5.14 | 5.05 |  | 
7 | CC(=O)N[C@H]1[C@H]([C@H](O)[C@H](O)CO)OC(C(=O)O)=C[C@@H]1N=C(N)N [ZANAMIVIR] |  | > 100 µM | 4.52 | 5.72 | 6.72 | > 100 µM | 7.39 | 4.70 |  | 5.49 | 8.21 | 8.10 |  | 
8 | CC(N)C12CC3CC(CC(C3)C1)C2 (stereo not given) [RIMANTADINE] |  | > 500 µM |  |  | < 3.30 | > 500 µM | < 3.30 | 6.70 |  |  | < 3.30 | < 3.30 |  | 
9 | NC(=O)c1ncn([C@@H]2O[C@H](CO)[C@@H](O)[C@H]2O)n1 [RIBAVIRIN] |  | > 100 µM |  |  |  |  |  | 4.89 |  | 5.23 |  |  | 5.04 | 5.08
10 | CC(=O)N[C@H]1[C@H](O[C@@H]2c3ccc(c(Cl)c3)Oc3cc4cc(c3O)Oc3ccc(cc3Cl)C[C@H]3NC(=O)C(n5cc(COCCOCCOCCOCCN6C(=O)C(SCCOCCOCCOCCO)=C(SCCOCCOCCOCCO)C6=O)nn5)c5ccc(O)c(c5)Oc5cc(O)cc(c5)[C@H](NC3=O)C(=O)N[C@H]4C(O)N[C@H]3C(=O)N[C@H]2C(=O)N[C@@H](C(=O)O)c2cc(O)cc(O)c2-c2cc3ccc2O)O[C@H](CO)[C@@H](O)[C@@H]1O (stereo not given in full) |  | > 100 µM | < 4.00 | < 4.00 | < 4.00 | ≥ 32 µM | < 4.00 | < 4.00 |  | 4.64 | 4.38 | < 4.00 |  | 
11 | CCCSC1=C(SCCC)C(=O)N([C@H]2C(=O)N[C@@H]3Cc4ccc(c(Cl)c4)Oc4cc5cc(c4O)Oc4ccc(cc4Cl)[C@@H](O[C@@H]4O[C@H](CO)[C@@H](O)[C@H](O)[C@H]4NC(C)=O)[C@H]4NC(=O)[C@H](NC(O)[C@@H]5NC(=O)[C@@H](NC3=O)c3cc(O)cc(c3)Oc3cc2ccc3O)c2ccc(O)c(c2)-c2c(O)cc(O)cc2[C@H](C(=O)O)NC4=O)C1=O (stereo not given in full) |  | 20 µM | 5.70 | 5.74 | < 4.00 | 18 µM | < 4.00 | < 4.00 |  | < 4.00 | 5.14 | < 4.00 |  | 
12 | NC12CC3CC(CC(C3)C1)C2 [AMANTADINE] |  | > 500 µM |  |  | < 3.30 | > 500 µM | < 3.30 | 4.96 |  | 5.72 | < 3.30 | < 3.30 |  | 
